Only some compounds are listed: those with a hit (about 2.5% of all), similar ones and a draw of the others.
SENP8 block-1: SENP8 (human) protease inhibition. recombinant SENP8, Nedd8 substrate fluorescence. Q96LD8. AID 602440. inhibition, % at 20 µM. 0.64% of 360,000 active; in the data active = inhibition mostly above about 40%, no sharp cut-off; inactive = mostly below about 27%
Target sequence (Q96LD8 whole entry, looked up): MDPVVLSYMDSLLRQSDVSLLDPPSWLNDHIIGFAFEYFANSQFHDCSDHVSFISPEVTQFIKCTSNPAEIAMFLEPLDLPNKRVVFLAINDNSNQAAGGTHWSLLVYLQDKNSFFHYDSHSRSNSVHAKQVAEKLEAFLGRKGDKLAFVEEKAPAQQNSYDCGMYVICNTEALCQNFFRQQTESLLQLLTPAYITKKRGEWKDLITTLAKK
SENP7 block: inhibitors of human SENP7 protease; 1.5% of 330,000 active; AID 434973; Q9BQF6; recombinant SENP7, Z-RLRGG-aminoluciferin luminescence, 40 min; inhibition, % at 5 µM;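 active = inhibition above about 50% at the single test dose, limit read from the data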
SENP8 block-2: blocks the human protease SENP8; purified SENP8, Z-RLRGG-aminoluciferin cleavage, luminescence; 1.2% of 330,000 active; inhibition, % at 10 µM; AID 2540; Q96LD8; in the data active = inhibition above about 50%
SENP1 FRET inh: SENP1 (human) catalytic domain inhibition; 0.21% of 360,000 active; AID 624204; recombinant SENP1 catalytic domain, CyPet-SUMO1-YPet FRET cleavage; inhibition, % at 10 µM;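 active = inhibition at least 30% at 10 µM, raw YFP signal under a set limit, fluorescence ratio 0.5 to 1.5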
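System: Recombinant human SENP1 catalytic domain, His6-tagged | Incubation: Enzyme reaction for 50 min at room temperature, dark | Medium: Tris pH 8 with BME, BSA, NP40 and catalase | Also added: 25 nM SUMO1 FRET substrate | Compound: 10 µM single point, 0.5% DMSO | Measured by: FRET fluorescence in CFP and YFP emission channels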
SENP6 inh: SENP6 protease inhibition; Q9GZR1; Recombinant SENP6 catalytic domain, aminoluciferin luminescence; inhibition, % at 10 µM; 1.8% of 330,000 active; AID 2599;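 active = inhibition above about 50% at the single tested dose, limit read from the data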
Target sequence (Q9GZR1 628-1112 limits assumed): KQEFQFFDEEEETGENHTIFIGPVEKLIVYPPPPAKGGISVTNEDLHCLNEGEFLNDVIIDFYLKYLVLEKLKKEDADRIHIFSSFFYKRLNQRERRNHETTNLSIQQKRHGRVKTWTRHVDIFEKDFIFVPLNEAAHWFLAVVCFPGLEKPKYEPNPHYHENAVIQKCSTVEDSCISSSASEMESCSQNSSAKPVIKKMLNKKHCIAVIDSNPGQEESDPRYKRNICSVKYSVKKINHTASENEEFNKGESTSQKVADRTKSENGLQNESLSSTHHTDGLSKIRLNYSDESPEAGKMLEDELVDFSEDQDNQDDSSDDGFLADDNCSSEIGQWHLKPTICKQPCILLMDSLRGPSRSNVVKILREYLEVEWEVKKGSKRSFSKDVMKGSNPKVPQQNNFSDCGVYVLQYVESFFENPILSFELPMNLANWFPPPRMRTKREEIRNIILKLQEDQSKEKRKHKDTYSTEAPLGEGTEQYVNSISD
SENP8 conf: confirmation of human SENP8 protease inhibitors. AID 488912. inhibition, % at 12.5 µM. 40% of 6,200 active. Recombinant SENP8, Z-RLRGG-aminoluciferin luminescence, 60 min. shares compounds with SENP7 block;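 active = mean inhibition across replicates above about 50%, limit read from the data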
SENP6 conf: confirmation of human SENP6 protease inhibitors; recombinant SENP6, Z-RLRGG-aminoluciferin luminescence; shares compounds with SENP7 block; 58% of 6,200 active; inhibition, % at 12.5 µM
SENP7 confirm: human SENP7 inhibition, confirmed; recombinant SENP7, Z-RLRGG-aminoluciferin luminescence, 40 min; 69% of 6,200 active; inhibition, % at 12.5 µM; shares compounds with SENP7 block
Casp3 select: caspase-3 inhibition (SENP selectivity assay); shares compounds with SENP7 block; purified caspase-3, Z-DEVD-aminoluciferin luminescence, 60 min; inhibition, % at 12.5 µM; 60% of 6,200 active; AID 488918;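 active = mean inhibition above about 50%, limit read from the data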
SENP luc ctr: interferes with luciferase luminescence in SENP counter-screen; Pre-incubated SENP8/Z-RLRGG-aminoluciferin, luciferase luminescence interference; 39% of 6,200 active; inhibition, % at 12.5 µM; shares compounds with SENP7 block;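 active = mean inhibition above about 50% when retested at one dose, limit read from the data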
Each line names hits and unclear results; the compound was inactive in the other large screens (follow-up assays come after a bar, where shown).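 Rule for the calls, unless noted: active = mean inhibition above about 50% in the one-dose retest (limit read from the data); inactive = the rest.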

c1ccc(-c2nc(-c3ccccn3)no2)cc1	SENP7 block 101, SENP8 block-2 95, SENP6 inh 96 | SENP8 conf 98 | SENP6 conf 99 | SENP7 confirm 103 | Casp3 select 99 | SENP luc ctr 97
COc1ccc2[nH]c(C(=O)Nc3cccc(C)n3)cc2c1	SENP7 block 85.6, SENP8 block-2 85.5, SENP6 inh 91.0 | SENP8 conf 91.7 | SENP6 conf 92.1 | SENP7 confirm 100.5 | Casp3 select 91.9 | SENP luc ctr 58.5
O=C(NN1CCCCC1)NN1CCCCC1	none (no result: SENP7 block, SENP8 block-2, SENP6 inh)
CCOC(=O)c1sc(-c2ccc(OC)cc2)cc1N	SENP7 block 51.9, SENP6 inh 70.5 | SENP8 conf inactive | SENP6 conf 54.5 | SENP7 confirm 83.3 | Casp3 select inactive | SENP luc ctr inactive
O=[N+]([O-])c1ccc(N=Nc2c(Cl)cc(O)cc2Cl)cc1	none (no result: SENP7 block, SENP8 block-2, SENP6 inh)
O=C1c2ccccc2C(=O)N1CC1=CCS(=O)(=O)C1	none
Nc1cc(N)cc(C(=O)OCC(=O)Nc2cc(S(=O)(=O)N3CCCCC3)ccc2Cl)c1	none
O=C(O)c1ccc(/C=N/Nc2ccc(F)cc2F)cc1	SENP7 block 99, SENP8 block-2 96, SENP6 inh 101 | SENP8 conf 99 | SENP6 conf 100 | SENP7 confirm 103 | Casp3 select 98 | SENP luc ctr 99
COc1ccc(C(=O)OCC(=O)NC2CCCCCCC2)cc1OC	none
Cc1cccc2c1Sc1ccc(Cl)cc1CC2N1CCNCC1 (stereo not given)	none (no result: SENP8 block-1, SENP1 FRET inh)
Cc1ccc2oc(C(=O)Nc3nonc3C)c(C)c2c1	none
Cc1ccsc1C(=O)Nc1ccc(C(=O)O)cc1	SENP7 block 85.7, SENP8 block-2 79.1 | SENP8 conf inactive | SENP6 conf 78.1 | SENP7 confirm 95.4 | Casp3 select 95.8 | SENP luc ctr 80.6
CCCC1(CCC)NC(=O)N(CC(=O)Nc2ccc(Cl)c(S(=O)(=O)N3CCOCC3)c2)C1=O	none
CC1CCN(S(=O)(=O)N2CCC(C(=O)NCc3ccc(F)cc3Cl)CC2)CC1	none (no result: SENP7 block, SENP8 block-2, SENP6 inh)
Cc1ccnc(NC(=O)c2oc3ccccc3c2C)c1	SENP7 block 85.3, SENP8 block-2 72.1, SENP6 inh 81.0 | SENP8 conf 52.0 | SENP6 conf 84.8 | SENP7 confirm 80.8 | Casp3 select 58.0 | SENP luc ctr inactive
Cc1ccccc1NC(=O)c1cc2ccccc2o1	SENP7 block 71.0, SENP8 block-2 67.4, SENP6 inh 84.9 | SENP8 conf 70.8 | SENP6 conf 70.5 | SENP7 confirm 91.6 | Casp3 select 85.1 | SENP luc ctr 78.6
O=C(Nc1ccc(Cl)cc1Cl)c1cc2ccccc2o1	SENP7 block 58.8 | SENP8 conf inactive | SENP6 conf inactive | SENP7 confirm inactive | Casp3 select inactive | SENP luc ctr inactive
CCOc1ccc(NC(=O)c2ccncc2)cc1	SENP6 inh 59.6 | SENP8 conf inactive | SENP6 conf inactive | SENP7 confirm inactive | Casp3 select inactive | SENP luc ctr inactive
CCOc1c(Cl)cc(C(=O)Nc2ccccc2C(=O)O)cc1Cl	SENP6 inh 60 | SENP8 conf 59 | SENP6 conf 57 | SENP7 confirm 72 | Casp3 select inactive | SENP luc ctr 68
Cc1nc2sc(-c3ccccc3)nn2c(=O)c1Br	SENP7 block 73, SENP8 block-2 60, SENP6 inh 75 | SENP8 conf inactive | SENP6 conf inactive | SENP7 confirm inactive | Casp3 select 61 | SENP luc ctr inactive
COc1ncccc1-c1nnn(-c2ccc(C)cc2)n1	SENP7 block 80, SENP8 block-2 70, SENP6 inh 78 | SENP8 conf 78 | SENP6 conf 81 | SENP7 confirm 96 | Casp3 select 82 | SENP luc ctr 79
Oc1ccc(/C=N/Nc2cccc(Cl)n2)c(O)c1	SENP7 block 98, SENP8 block-2 97, SENP6 inh 97 | SENP8 conf 99 | SENP6 conf 99 | SENP7 confirm 102 | Casp3 select 96 | SENP luc ctr 98
O=C(Cc1ccccc1)N1CCN(c2ccccc2F)CC1	SENP8 block-2 59, SENP6 inh 75 | SENP8 conf inactive | SENP6 conf inactive | SENP7 confirm inactive | Casp3 select inactive | SENP luc ctr inactive
Cc1nc2c3cnn(-c4ccc(C)c(C)c4)c3ncn2n1	SENP6 inh 58.0 | SENP8 conf inactive | SENP6 conf inactive | SENP7 confirm 68.0 | Casp3 select 78.8 | SENP luc ctr inactive
Cc1noc(NS(=O)(=O)c2ccc(NC(=O)Nc3ccc(Cl)c(Cl)c3)cc2)c1C	SENP8 block-2 81.7, SENP6 inh 86.2 | SENP8 conf 89.0 | SENP6 conf 89.0 | SENP7 confirm 95.0 | Casp3 select 50.7 | SENP luc ctr 85.4
C[C@@H]1CN([C@H](C)CO)C(=O)CCCn2nncc2CO[C@H]1CN(C)Cc1ccc2c(c1)OCCO2	none (no result: SENP7 block, SENP8 block-2, SENP6 inh)
O=C(/C=C/c1ccco1)N1CCc2ccccc21	SENP7 block 90.8, SENP8 block-2 91.2, SENP6 inh 93.4 | SENP8 conf inactive | SENP6 conf 96.0 | SENP7 confirm 101.8 | Casp3 select 96.7 | SENP luc ctr 94.2
O=C(NCc1ccc(Cl)s1)C1CCC(=O)N(CCc2ccccn2)C1 (stereo not given)	none
Cc1cc(Br)cn2c(Cc3ccsc3)c(-c3ccco3)nc12	none (no result: SENP7 block, SENP8 block-2, SENP6 inh)
Cc1cnc(C(=O)Nc2ccc(F)cc2)cn1	SENP7 block 58, SENP6 inh 61 | SENP8 conf inactive | SENP6 conf inactive | SENP7 confirm 74 | Casp3 select 81 | SENP luc ctr inactive
CC1(C(=O)NCc2ccc3c(c2)OCO3)CCN1C(=O)C1(c2ccc(Cl)cc2)CC1 (stereo not given)	none (no result: SENP7 block, SENP8 block-2, SENP6 inh)
CS(=O)(=O)c1ccc2nc(NC(=O)c3cc([N+](=O)[O-])cc([N+](=O)[O-])c3)sc2c1	none
COc1ccc(C(=O)COC(=O)c2ccco2)cc1	SENP7 block 55, SENP8 block-2 50, SENP6 inh 72 | SENP8 conf 62 | SENP6 conf 62 | SENP7 confirm 86 | Casp3 select 85 | SENP luc ctr 71
CC1(C)CNC(=O)c2sc(NC(=O)c3ccccc3)nc2C1	none
CC(=O)Nc1ccc(NC(=O)C(C)Oc2ccc(C)nc2[N+](=O)[O-])cc1 (stereo not given)	none
C[C@]12CC[C@@H]3c4ccc(OC(=O)c5ccccc5)cc4CC[C@H]3[C@@H]1CC[C@@H]2O	none
COC(=O)c1ccc(N2CCOCC2)c(NC(=O)c2ccco2)c1	none
Cn1nnc2ccccc2c1=O	none
